The source made the active and inactive calls.
Tests used:
Mus musculus [1] = experiment: Anticonvulsant activity in Kunming mouse assessed as protection against subcutaneous pentylenetetrazol-induced clonic seizures at 300 mg/kg, ip measured after 0.5 hrs; format: functional, organism-based; parameters: dose 300 mg/kg
Procedure, shortened: (§1)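 Male Kunming mice (20 ± 2.0 g) received ip doses of 30, 100 or 300 mg/kg as a suspension in 0.5% methylcellulose, one to four mice per dose. Pentylenetetrazole in 0.9% saline was injected subcutaneously. Protection meant failure to show even a threshold seizure (a single clonic spasm lasting at least 5 s), read at 0.5 h and 4.0 h. Activity was scored as the minimal dose protecting half or more of the mice.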

Mus musculus [2] = experiment: Anticonvulsant activity in Kunming mouse assessed as protection against maximal electroshock-induced seizures at 300 mg/kg, ip measured after 4 hrs; format: functional, organism-based; parameters: dose 300 mg/kg
Procedure, shortened: (§2)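 Male Kunming mice (20 ± 2.0 g) were dosed ip at 30, 100 and 300 mg/kg as a suspension in 0.5% methylcellulose, one to four mice per dose. A 60-Hz, 50-mA current was applied through corneal electrodes for 0.25 s at 0.5 h and 4.0 h after dosing. Absence of hindlimb tonic extension counted as protection. The value is the minimal dose protecting half or more of the mice.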

Mus musculus [3] = experiment: Anticonvulsant activity in Kunming mouse assessed as protection against maximal electroshock-induced seizures at 100 mg/kg, ip measured after 0.5 hr; format: functional, organism-based; parameters: dose 100 mg/kg; procedure, shortened: as §2
Mus musculus [4] = experiment: Anticonvulsant activity in Kunming mouse assessed as protection against subcutaneous pentylenetetrazol-induced clonic seizures at 300 mg/kg, ip measured after 4 hrs; format: functional, organism-based; parameters: dose 300 mg/kg; procedure, shortened: as §1
Mus musculus [5] = experiment: Neurotoxicity in Kunming mouse at 300 mg/kg, ip after 0.5 hr by rotorod test; format: toxicity, organism-based; parameters: dose 300 mg/kg, route intraperitoneal; details: in vivo
Procedure, shortened: (§3)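 Trained male Kunming mice were given ip doses of 30, 100 or 300 mg/kg, one to four per dose. They were placed on a 1 in. knurled rod rotating at 6 rpm, and examined at 0.5 h and 4.0 h. Neurotoxicity was inability to keep balance for at least 1 min in each of four trials. The value is the minimal dose giving toxicity in half or more of the mice.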

Mus musculus [6] = experiment: Neurotoxicity in Kunming mouse at 300 mg/kg, ip after 4 hrs by rotorod test; format: toxicity, organism-based; parameters: dose 300 mg/kg, route intraperitoneal; details: in vivo; procedure, shortened: as §3
Mus musculus [7] = experiment: Anticonvulsant activity in Kunming mouse assessed as protection against subcutaneous pentylenetetrazol-induced clonic seizures at 100 mg/kg, ip measured after 4 hrs; format: functional, organism-based; parameters: dose 100 mg/kg; procedure, shortened: as §1
Mus musculus [8] = experiment: Anticonvulsant activity in ip dosed Kunming mouse assessed as protection against subcutaneous pentylenetetrazol-induced clonic seizures; format: functional
Mus musculus [9] = experiment: Anticonvulsant activity in ip dosed Kunming mouse assessed as protection against maximal electroshock-induced seizures; format: functional
[10] = Neurotoxicity in ip dosed Kunming mouse measured 30 mins post compound administration by rotorod test; format: toxicity, organism-based; details: in vivo
Mus musculus [11] = experiment: Protective index, ratio of TD50 for neurotoxicity in Kunming mouse to ED50 for protection against subcutaneous pentylenetetrazol-induced clonic seizures in Kunming mouse; format: functional
Mus musculus [12] = experiment: Anticonvulsant activity in Kunming mouse assessed as protection against maximal electroshock-induced seizures at 30 mg/kg, ip measured after 4 hrs; format: functional, organism-based; parameters: dose 30 mg/kg; procedure, shortened: as §2
Mus musculus [13] = experiment: Anticonvulsant activity in Kunming mouse assessed as protection against maximal electroshock-induced seizures at 30 mg/kg, ip measured after 0.5 hr; format: functional, organism-based; parameters: dose 30 mg/kg; procedure, shortened: as §2
Mus musculus [14] = organism: Mus musculus; experiment: Protective index, ratio of TD50 for neurotoxicity in Kunming mouse to ED50 for protection against MES-induced seizures in Kunming mouse; format: functional
Mus musculus [15] = experiment: Anticonvulsant activity in Kunming mouse assessed as protection against maximal electroshock-induced seizures at 300 mg/kg, ip measured after 0.5 hr; format: functional, organism-based; parameters: dose 300 mg/kg; procedure, shortened: as §2
Mus musculus [16] = experiment: Anticonvulsant activity in Kunming mouse assessed as protection against subcutaneous pentylenetetrazol-induced clonic seizures at 100 mg/kg, ip measured after 0.5 hrs; format: functional, organism-based; parameters: dose 100 mg/kg; procedure, shortened: as §1
Mus musculus [17] = experiment: Anticonvulsant activity in Kunming mouse assessed as protection against maximal electroshock-induced seizures at 100 mg/kg, ip measured after 4 hrs; format: functional, organism-based; parameters: dose 100 mg/kg; procedure, shortened: as §2
Mus musculus [18] = experiment: Neurotoxicity in Kunming mouse at 100 mg/kg, ip after 0.5 hr by rotorod test; format: toxicity, organism-based; parameters: dose 100 mg/kg, route intraperitoneal; details: in vivo; procedure, shortened: as §3
Mus musculus [19] = experiment: Neurotoxicity in Kunming mouse at 100 mg/kg, ip after 4 hrs by rotorod test; format: toxicity, organism-based; parameters: dose 100 mg/kg, route intraperitoneal; details: in vivo; procedure, shortened: as §3

Row | SMILES | Activity (Mus musculus [1]) | Activity (Mus musculus [2]) | Activity (Mus musculus [4]) | Activity (Mus musculus [5]) | Activity (Mus musculus [6]) | Activity (Mus musculus [15]) | also measured
1 | CCOC(=O)C1(NC(=O)NNC(=O)c2ccc(Br)cc2)CC1(C)C (stereo unspecified) | inactive | inactive | inactive | Non-toxic | Toxic | – | Activity (Mus musculus [3]): Active
2 | CCOC(=O)C1(NC(=O)NNC(=O)c2ccc(C(F)(F)F)cc2)CC1(C)C (stereo unspecified) | Active | – | – | Non-toxic | Non-toxic | – | Activity (Mus musculus [7]): Active; ED50 (Mus musculus [8]): 58.4 mg/kg; ED50 (Mus musculus [9]): 9.8 mg/kg; TD50 at 0.5 h [10]: 332 mg/kg; Ratio TD50/ED50 (Mus musculus [11]): 5.9; Activity (Mus musculus [12]): Active; Activity (Mus musculus [13]): Active; Ratio TD50/ED50 (Mus musculus [14]): 33.9
3 | CCOC(=O)C1(NC(=O)NNC(=O)c2ccccc2Br)CC1(C)C (stereo unspecified) | Active | – | Active | Non-toxic | Non-toxic | Active | Activity (Mus musculus [12]): Active
4 | CCOC(=O)C1(NC(=O)NNC(=O)c2ccccc2F)CC1(C)C (stereo unspecified) | inactive | inactive | inactive | Non-toxic | Toxic | Active | –
5 | CCOC(=O)C1(NC(=O)NNC(=O)c2ccc(OC)cc2)CC1(C)C (stereo unspecified) | – | Active | inactive | Non-toxic | Non-toxic | Active | Activity (Mus musculus [16]): Active
6 | CCC1(C)CC(=O)NC1=O (stereo unspecified) [ETHOSUXIMIDE] | – | inactive | Active | Non-toxic | Non-toxic | inactive | Activity (Mus musculus [16]): Active
7 | CCOC(=O)C1(NC(=O)NNC(=O)c2ccc(C(C)(C)C)cc2)CC1(C)C (stereo unspecified) | Active | inactive | inactive | Non-toxic | Toxic | – | Activity (Mus musculus [3]): Active
8 | CCOC(=O)C1(NC(=O)NNC(=O)c2cccs2)CC1(C)C (stereo unspecified) | Active | – | Active | – | Toxic | inactive | Activity (Mus musculus [17]): Active; Activity (Mus musculus [18]): Toxic
9 | CCCC(CCC)C(=O)O [VALPROIC ACID] | – | – | – | – | – | – | ED50 (Mus musculus [8]): 149 mg/kg
10 | O=C1NC(=O)C(c2ccccc2)(c2ccccc2)N1 [PHENYTOIN] | inactive | – | inactive | – | – | – | Activity (Mus musculus [19]): Toxic; ED50 (Mus musculus [8]): > 300 mg/kg; Activity (Mus musculus [12]): Active; Activity (Mus musculus [18]): Toxic; Activity (Mus musculus [13]): Active
11 | CCOC(=O)C1(NC(=O)NNC(=O)c2ccc(OC)c(OC)c2)CC1(C)C (stereo unspecified) | inactive | Active | inactive | Non-toxic | Toxic | Active | –
12 | CCOC(=O)C1(NC(=O)NNC(=O)c2ccncc2)CC1(C)C (stereo unspecified) | inactive | Active | inactive | – | Toxic | inactive | Activity (Mus musculus [18]): Toxic
13 | CCOC(=O)C1(NC(=O)NNC(=O)c2ccco2)CC1(C)C (stereo unspecified) | inactive | Active | inactive | – | Toxic | inactive | Activity (Mus musculus [18]): Toxic
14 | CCOC(=O)C1(NC(=O)NNC(=O)c2ccc(N(C)C)cc2)CC1(C)C (stereo unspecified) | inactive | Active | inactive | Non-toxic | Toxic | Active | –
15 | CCC1(c2ccccc2)C(=O)NC(=O)NC1=O [PHENOBARBITAL] | – | – | – | – | – | – | ED50 (Mus musculus [8]): 13.2 mg/kg; ED50 (Mus musculus [9]): 21.8 mg/kg
16 | CCOC(=O)C1(NC(=O)NNC(=O)c2ccccc2C)CC1(C)C (stereo unspecified) | – | – | inactive | Non-toxic | Non-toxic | – | Activity (Mus musculus [17]): Active; Activity (Mus musculus [3]): Active; Activity (Mus musculus [16]): Active
17 | CCOC(=O)C1(NC(=O)NNC(=O)c2cc(OC)c(OC)c(OC)c2)CC1(C)C (stereo unspecified) | inactive | Active | inactive | Toxic | Non-toxic | Active | –
18 | CCOC(=O)C1(NC(=O)NNC(=O)c2ccc([N+](=O)[O-])cc2)CC1(C)C (stereo unspecified) | inactive | inactive | inactive | Non-toxic | Toxic | – | Activity (Mus musculus [3]): Active
19 | CCOC(=O)C1(NC(=O)NNC(=O)c2cccc(C)c2)CC1(C)C (stereo unspecified) | inactive | inactive | inactive | Non-toxic | Non-toxic | – | Activity (Mus musculus [3]): Active
20 | CCOC(=O)C1(NC(=O)NNC(=O)c2ccc(F)cc2)CC1(C)C (stereo unspecified) | Active | Active | inactive | Non-toxic | Non-toxic | – | Activity (Mus musculus [3]): Active
21 | CCOC(=O)C1(NC(=O)NNC(=O)c2ccc(CC)cc2)CC1(C)C (stereo unspecified) | Active | Active | inactive | Non-toxic | Non-toxic | Active | –
22 | CCOC(=O)C1(NC(=O)NNC(=O)c2ccc(Cl)cc2)CC1(C)C (stereo unspecified) | inactive | Active | Active | Non-toxic | Toxic | – | ED50 (Mus musculus [8]): 335 mg/kg; ED50 (Mus musculus [9]): 20.1 mg/kg; TD50 at 0.5 h [10]: 382 mg/kg; Ratio TD50/ED50 (Mus musculus [11]): 1.1; Activity (Mus musculus [13]): Active; Ratio TD50/ED50 (Mus musculus [14]): 19
23 | CCOC(=O)C1(NC(=O)NNC(=O)c2ccccc2)CC1(C)C (stereo unspecified) | Active | inactive | inactive | Toxic | Non-toxic | Active | –
24 | CCOC(=O)C1(NC(=O)NNC(=O)c2cccnc2)CC1(C)C (stereo unspecified) | inactive | inactive | Active | – | Toxic | inactive | Activity (Mus musculus [18]): Toxic
25 | NC(=O)N1c2ccccc2C=Cc2ccccc21 [CARBAMAZEPINE] | – | – | – | – | – | – | ED50 (Mus musculus [8]): > 100 mg/kg; ED50 (Mus musculus [9]): 8.8 mg/kg
26 | CCOC(=O)C1(NC(=O)NNC(=O)c2ccc(C)cc2)CC1(C)C (stereo unspecified) | inactive | inactive | Active | Non-toxic | Toxic | – | Activity (Mus musculus [3]): Active
27 | CCOC(=O)C1(NC(=O)NN2C(=O)c3ccccc3C2=O)CC1(C)C (stereo unspecified) | – | – | Active | Non-toxic | Non-toxic | – | ED50 (Mus musculus [8]): 213 mg/kg; Activity (Mus musculus [17]): Active; ED50 (Mus musculus [9]): 23.6 mg/kg; TD50 at 0.5 h [10]: 352 mg/kg; Ratio TD50/ED50 (Mus musculus [11]): 1.7; Activity (Mus musculus [16]): Active; Activity (Mus musculus [13]): Active; Ratio TD50/ED50 (Mus musculus [14]): 14.9
28 | CCOC(=O)C1(NC(=O)NNC(=O)c2ccccc2Cl)CC1(C)C (stereo unspecified) | Active | Active | inactive | Non-toxic | Toxic | – | Activity (Mus musculus [3]): Active

Reference: ChEMBL document CHEMBL2040803, “Synthesis and anticonvulsant activity of ethyl 1-(2-arylhydrazinecarboxamido)-2,2-dimethylcyclopropanecarboxylate derivatives” (Eur J Med Chem, 2012)
